The text below walks through data of ChEMBL document CHEMBL1135810, “Water-soluble, core-modified porphyrins as novel, longer-wavelength-absorbing sensitizers for photodynamic therapy. II. Effects of core heteroatoms and meso-substituents on biological activity” (J Med Chem, 2002).

Molecules are shown by their SMILES. Where only a bound is given, the exact number is not on record here.

The assay has as its system Colon 26. In words: Effective concentration required to give 50% cell kill with 4 J/cm**2 of light.(Dark and light induced toxicity towards murine colon carcinoma cell line(COLO-26 cells)). The format is functional, cell-based. As to conditions: Mus musculus, Colon 26, light or radiation study. The essentials:
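Colo-26 mouse colon carcinoma cells grown in RPMI 1640 with 10% fetal calf serum at 37 °C, 5% CO2, plated at 5×10^3 cells/well the evening before. Cells were PBS-washed, then kept 24 h at 37 °C in the dark with graded sensitizer in HBSS, washed, and irradiated in PBS with filtered 590–800 nm light (methods state 570–800 nm) to 4 J cm-2. Dark controls were not irradiated. After 24 h in growth medium, MTT survival was read, and EC50 was taken from surviving fraction vs concentration.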

One may read the EC50 as the concentration giving half of the maximal effect. Read a high EC50 as lower potency in that assay.

Take `O=C(O)COc1ccc(-c2c3nc(c(-c4ccc(F)cc4)c4ccc(s4)c(-c4ccc(F)cc4)c4nc(c(-c5ccc(OCC(=O)O)cc5)c5ccc2s5)C=C4)C=C3)cc1`: the midpoint of the response, the EC50, lay at 0.43 µM.
Then `O=S(=O)(O)c1ccc(-c2c3nc(c(-c4ccc(S(=O)(=O)O)cc4)c4ccc([nH]4)c(-c4ccc(S(=O)(=O)O)cc4)c4ccc(s4)c(-c4ccc(S(=O)(=O)O)cc4)c4nc2C=C4)C=C3)cc1`, with > 100 µM; and `O=S(=O)(O)c1ccc(-c2c3nc(c(-c4ccc(F)cc4)c4ccc([se]4)c(-c4ccc(F)cc4)c4nc(c(-c5ccc(S(=O)(=O)O)cc5)c5ccc2[se]5)C=C4)C=C3)cc1`, with 7.9 µM.
`O=S(=O)(O)c1ccc(-c2c3nc(c(-c4ccc(F)cc4)c4ccc(s4)c(-c4ccc(F)cc4)c4nc(c(-c5ccc(S(=O)(=O)O)cc5)c5ccc2[nH]5)C=C4)C=C3)cc1` displayed an EC50 of 2.1 µM.
Then `O=S(=O)(O)c1ccc(-c2c3nc(c(-c4ccc(F)cc4)c4ccc(s4)c(-c4ccc(F)cc4)c4nc(c(-c5ccc(S(=O)(=O)O)cc5)c5ccc2[se]5)C=C4)C=C3)cc1`, with 2.1 µM; and `O=S(=O)(O)c1ccc(-c2c3nc(c(-c4ccc(C(F)(F)F)cc4)c4ccc(s4)c(-c4ccc(C(F)(F)F)cc4)c4nc(c(-c5ccc(S(=O)(=O)O)cc5)c5ccc2s5)C=C4)C=C3)cc1`, with > 100 µM.
`O=S(=O)(O)c1ccc(-c2c3nc(c(-c4ccc(S(=O)(=O)O)cc4)c4ccc([se]4)c(-c4ccc(S(=O)(=O)O)cc4)c4nc(c(-c5ccc(S(=O)(=O)O)cc5)c5ccc2[se]5)C=C4)C=C3)cc1`: the EC50 was > 100 µM.
`O=C(O)COc1ccc(-c2c3nc(c(-c4ccccc4)c4ccc(s4)c(-c4ccccc4)c4nc(c(-c5ccc(OCC(=O)O)cc5)c5ccc2s5)C=C4)C=C3)cc1` came in with an EC50 of 0.15 µM.
Consider `CN(C)c1ccc(-c2c3nc(c(-c4ccc(S(=O)(=O)O)cc4)c4ccc(s4)c(-c4ccc(S(=O)(=O)O)cc4)c4nc(c(-c5ccc(N(C)C)cc5)c5ccc2s5)C=C4)C=C3)cc1`, for which the EC50 came to 0.64 µM.
`O=S(=O)(O)c1ccc(-c2c3nc(c(-c4ccc(F)cc4)c4ccc(s4)c(-c4ccc(F)cc4)c4nc(c(-c5ccc(S(=O)(=O)O)cc5)c5ccc2s5)C=C4)C=C3)cc1` returned an EC50 of 1.6 µM.
To `O=S(=O)(O)c1ccc(-c2c3nc(c(-c4ccc(S(=O)(=O)O)cc4)c4ccc([nH]4)c(-c4ccc(S(=O)(=O)O)cc4)c4ccc([nH]4)c(-c4ccc(S(=O)(=O)O)cc4)c4nc2C=C4)C=C3)cc1` belongs 125 µM.
Regarding `O=S(=O)(O)c1ccc(-c2c3nc(c(-c4ccc(S(=O)(=O)O)cc4)c4ccc(s4)c(-c4ccc(S(=O)(=O)O)cc4)c4nc(c(-c5ccc(S(=O)(=O)O)cc5)c5ccc2s5)C=C4)C=C3)cc1`, the midpoint of the response, the EC50, lay at 30 µM.
`Cc1ccc(-c2c3nc(c(-c4ccc(S(=O)(=O)O)cc4)c4ccc(s4)c(-c4ccc(S(=O)(=O)O)cc4)c4nc(c(-c5ccc(C)cc5S(=O)(=O)O)c5ccc2s5)C=C4)C=C3)c(S(=O)(=O)O)c1` came in with an EC50 of 12 µM.
Then `O=S(=O)(O)c1ccc(-c2c3nc(c(-c4ccc(F)cc4)c4ccc([se]4)c(-c4ccc(F)cc4)c4nc(c(-c5ccc(S(=O)(=O)O)cc5)c5ccc2s5)C=C4)C=C3)cc1`, with 1.2 µM.
